Data from ChEMBL document CHEMBL4480400, “Development of an N-Acyl Amino Acid That Selectively Inhibits the Glycine Transporter 2 To Produce Analgesia in a Rat Model of Chronic Pain” (J Med Chem, 2019).

What was measured:
[1] = target: T1, Sodium- and chloride-dependent glycine transporter 1 (Homo sapiens, UniProt P48067); experiment: Inhibition of recombinant human GlyT1b expressed in Xenopus laevis oocytes assessed as reduction in channel current by two-electrode voltage clamp electrophysiology; type: cell-based
T1 sequence (P48067 whole entry): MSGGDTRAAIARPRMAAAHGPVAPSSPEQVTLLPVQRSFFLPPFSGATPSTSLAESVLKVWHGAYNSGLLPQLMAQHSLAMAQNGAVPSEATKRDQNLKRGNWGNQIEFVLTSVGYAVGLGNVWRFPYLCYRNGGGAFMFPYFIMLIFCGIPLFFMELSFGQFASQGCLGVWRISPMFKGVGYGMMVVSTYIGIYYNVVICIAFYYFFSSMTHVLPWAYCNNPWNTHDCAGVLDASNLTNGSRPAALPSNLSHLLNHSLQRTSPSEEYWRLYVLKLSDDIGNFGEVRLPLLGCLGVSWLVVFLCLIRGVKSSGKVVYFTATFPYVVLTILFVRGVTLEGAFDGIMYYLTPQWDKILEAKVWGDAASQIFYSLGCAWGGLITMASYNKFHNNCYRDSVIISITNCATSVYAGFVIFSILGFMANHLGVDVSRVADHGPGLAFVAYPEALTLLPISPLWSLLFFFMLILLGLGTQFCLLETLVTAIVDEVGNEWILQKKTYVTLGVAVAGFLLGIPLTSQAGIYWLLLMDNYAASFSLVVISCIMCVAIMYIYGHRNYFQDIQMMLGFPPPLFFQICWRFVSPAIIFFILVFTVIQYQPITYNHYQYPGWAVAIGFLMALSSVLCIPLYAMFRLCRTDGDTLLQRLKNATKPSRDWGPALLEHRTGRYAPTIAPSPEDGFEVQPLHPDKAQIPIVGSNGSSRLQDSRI

[2] = target: T2, Sodium- and chloride-dependent glycine transporter 2 (Homo sapiens, UniProt Q9Y345); experiment: Inhibition of recombinant human GlyT2a expressed in Xenopus laevis oocytes assessed as reduction in channel current by two-electrode voltage clamp electrophysiology; type: cell-based
T2 sequence (Q9Y345 whole entry): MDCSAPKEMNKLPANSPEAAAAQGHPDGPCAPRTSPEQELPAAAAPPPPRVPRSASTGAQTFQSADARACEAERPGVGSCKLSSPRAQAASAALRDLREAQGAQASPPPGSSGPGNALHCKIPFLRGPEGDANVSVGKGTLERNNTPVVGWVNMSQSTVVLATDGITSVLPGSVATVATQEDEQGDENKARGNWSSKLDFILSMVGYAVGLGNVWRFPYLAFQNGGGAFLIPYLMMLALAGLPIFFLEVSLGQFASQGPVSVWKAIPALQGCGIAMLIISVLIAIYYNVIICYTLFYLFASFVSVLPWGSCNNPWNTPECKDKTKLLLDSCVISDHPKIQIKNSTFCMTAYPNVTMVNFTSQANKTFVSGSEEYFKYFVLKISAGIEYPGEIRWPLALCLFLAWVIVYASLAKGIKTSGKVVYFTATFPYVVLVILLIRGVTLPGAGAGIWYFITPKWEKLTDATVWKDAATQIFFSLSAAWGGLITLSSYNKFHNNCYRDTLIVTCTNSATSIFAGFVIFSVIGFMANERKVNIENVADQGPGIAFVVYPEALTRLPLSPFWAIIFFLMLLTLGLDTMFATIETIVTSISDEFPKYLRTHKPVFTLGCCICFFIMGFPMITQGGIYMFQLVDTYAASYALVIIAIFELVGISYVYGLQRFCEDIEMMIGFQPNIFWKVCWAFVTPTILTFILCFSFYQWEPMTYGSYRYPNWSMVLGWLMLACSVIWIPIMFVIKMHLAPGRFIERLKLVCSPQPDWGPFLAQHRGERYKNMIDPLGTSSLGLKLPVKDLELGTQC

[3] = target: T3, Sodium- and chloride-dependent glycine transporter 2 (Homo sapiens) (UniProt Q9Y345); experiment: Inhibition of recombinant human GlyT2a expressed in Xenopus laevis oocytes assessed as reduction in channel current by two-electrode voltage clamp electrophysiology relative to control; type: cell-based
T3 sequence (whole entry): T2 sequence (Q9Y345 whole entry)

[4] = target: T2, Sodium- and chloride-dependent glycine transporter 2; experiment: Reversible non-competitive inhibition of human GlyT2a expressed in Xenopus laevis oocytes by two-electrode voltage clamp electrophysiology; type: cell-based
Outline: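 Xenopus laevis stage V-VI oocytes injected with 4.6 ng GlyT2 cRNA, kept 2-5 days at 16-18 °C in ND96 (pH 7.55). Two-electrode voltage clamp at -60 mV. Glycine concentration responses recorded without inhibitor, then after 2 min pre-application of inhibitor (10 nM, 30 nM or 1 μM) in ND96. Currents normalised per cell to Imax at 300 μM glycine without inhibitor; EC50 and Imax compared by ANOVA.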

[5] = Degradation half life in rat plasma at 1000 ng/ml by LC-MS/MS analysis; type: ADME, cell-free
Outline: (§1)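 Pooled human plasma (3 donors) or pooled male Sprague-Dawley rat plasma, thawed at 37°C. Spiked to a nominal 1000 ng/mL final (0.2% DMSO, 0.4% acetonitrile final) and incubated at 37°C. Aliquots were snap-frozen at time points over 4 h (n=3 per time point). Quantified by LC-MS against a same-species blank-plasma calibration with a leucine enkephalin internal standard.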

[6] = Drug degradation in human plasma at 1000 ng/ml measured over 240 mins by LC-MS/MS analysis; type: ADME, cell-free; conditions: read-out: Drug degradation; outline: as §1
[7] = Degradation half life in human plasma at 1000 ng/ml by LC-MS/MS analysis; type: ADME, cell-free; outline: as §1

Compound | IC50 [1] [µM] | IC50 [2] [µM] | Imax [3] [%] | t1/2 [5] [h] | metabolised at 4 h, 1000 ng/ml [6] [%] | t1/2 [7] [h] | IC50 [4] [µM]
CCCCCCCC/C=C\CCCCCCCC(=O)N[C@@H](C(=O)O)C(C)C | > 30 | 1 | 56.7 | – | – | – | –
CCCCC/C=C\C/C=C\C/C=C\C/C=C\CCCC(=O)NCC(=O)O [ARACHIDONOYL GLYCINE] | – | – | – | – | – | – | 9
CCCCCCCC/C=C\CCCCCCCC(=O)N[C@H](C(=O)O)C(C)C | > 30 | 1.17 | 90.1 | – | – | – | –
CCCCCCCC/C=C\CCCCCCCC(=O)NCC(=O)O [OLEOYL GLYCINE] | > 30 | 0.5 | 66.8 | 0.45 | < 15 | > 17.03 | 0.5
CCCCCCCC/C=C\CCCCCCCC(=O)N[C@H](CC(C)C)C(=O)O | > 30 | > 30 | 35.6 | – | – | – | –
CCCCCCCC/C=C\CCCCCCCC(=O)N[C@H](CCCNC(=N)N)C(=O)O | > 3 | 0.0692 | 70.9 | – | – | – | –
CCCCCCCC/C=C\CCCCCCCC(=O)N[C@H](C)C(=O)O | > 30 | 2.33 | 81.7 | – | – | – | –
CCCCCCCC/C=C\CCCCCCCC(=O)N[C@@H](CC(C)C)C(=O)O | > 10 | 0.143 | 72.2 | – | – | – | –
CCCCCCCC/C=C\CCCCCCCC(=O)N[C@H](Cc1cnc[nH]1)C(=O)O | > 3 | 0.313 | 82.1 | – | – | – | –
CCCCCCCC/C=C\CCCCCCCC(=O)N[C@@H](CCCC)C(=O)O | > 10 | 0.259 | 64.5 | – | – | – | –
CCCCCCCC/C=C\CCCCCCCC(=O)N[C@@H](C)C(=O)O | > 30 | 1.23 | 89.8 | – | – | – | –
CCCCCCCC/C=C\CCCCCCCC(=O)N[C@@H](CCCCN)C(=O)OC | > 3 | 0.0913 | 78.8 | – | – | – | –
CCCCC/C=C\C/C=C\C/C=C\C/C=C\CCCC(=O)N[C@@H](C)C(=O)O | – | – | – | – | – | – | 9
CCCCCCCCCCCCCCCC(=O)O[C@H](CC(=O)[O-])C[N+](C)(C)C | – | – | – | – | – | – | 0.6
CCCCCCCC/C=C\CCCCCCCC(=O)NCCCCCN | > 3 | 0.56 | 86.7 | – | – | – | –
CCCCC/C=C\C/C=C\C/C=C\C/C=C\CCCC(=O)NCCCC(=O)O [ARACHIDONOYL GABA] | – | – | – | – | – | – | 12
CCCCCCCC/C=C\CCCCCCCC(=O)N[C@@H](CCCNC(=N)N)C(=O)O | > 3 | 0.0479 | 87.2 | – | – | – | –
CCCCCCCC/C=C\CCCCCCCC(=O)N[C@@H](Cc1cnc[nH]1)C(=O)O | > 3 | 0.13 | 78.4 | – | – | – | –
CCCCCCCC/C=C\CCCCCCCC(=O)N[C@@H](CN)C(=O)O | > 3 | 0.182 | 58.2 | – | – | – | –
CCCCCCCC/C=C\CCCCCCCC(=O)O[C@H](CC(=O)[O-])C[N+](C)(C)C | – | – | – | – | – | – | 0.34
CCCCCCCC/C=C\CCCCCCCC(=O)N[C@@H](CC(=O)O)C(=O)O | > 10 | 0.865 | 76.7 | – | – | – | –
CCCCCCCC/C=C\CCCCCCCC(=O)N[C@@H](CC(N)=O)C(=O)O | > 10 | 0.613 | 92.7 | – | – | – | –
CCCCCCCC/C=C\CCCCCCCC(=O)N[C@H](CO)C(=O)O | > 3 | 0.0648 | 73.6 | – | – | – | –
CCCCCCCC/C=C\CCCCCCCC(=O)N[C@H](CC(=O)O)C(=O)O | > 10 | 1.81 | 92.5 | – | – | – | –
CCCCCCCC/C=C\CCCCCCCC(=O)N[C@@H](CO)C(=O)O | > 3 | 0.496 | 73.1 | – | – | – | –

More lines, main results first:

IC50 [1] [µM] | IC50 [2] [µM] | Imax [3] [%] | t1/2 [5] [h] | metabolised at 4 h, 1000 ng/ml [6] [%] | t1/2 [7] [h] | Compound | IC50 [4] [µM]
> 10 | 4.35 | 100 | – | – | – | CCCCCCCC/C=C\CCCCCCCC(=O)N[C@@H](CCC(=O)O)C(=O)O | –
> 10 | > 10 | 14.2 | – | – | – | CCCCCCCC/C=C\CCCCCCCC(=O)N[C@H](Cc1c[nH]c2ccccc12)C(=O)O | –
> 10 | 0.151 | 75.1 | – | – | – | CCCCCCCC/C=C\CCCCCCCC(=O)N[C@@H](CCc1ccccc1)C(=O)O | –
> 3 | 0.259 | 68.6 | – | – | – | CCCCCCCC/C=C\CCCCCCCC(=O)N[C@H](CCSC)C(=O)O | –
> 10 | 3.75 | 91.6 | – | – | – | CCCCCCCC/C=C\CCCCCCCC(=O)N[C@H](CCC(=O)O)C(=O)O | –
> 10 | > 10 | 10.2 | – | – | – | CCCCCCCC/C=C\CCCCCCCC(=O)N[C@H](CCc1ccccc1)C(=O)O | –
> 10 | 0.214 | 54.7 | – | – | – | CCCCCCCC/C=C\CCCCCCCC(=O)N[C@@H](Cc1ccccc1)C(=O)O | –
> 10 | > 10 | 42.3 | – | – | – | CCCCCCCC/C=C\CCCCCCCC(=O)N[C@H](Cc1ccccc1)C(=O)O | –
> 3 | 0.0292 | 91.2 | – | – | – | CCCCCCCC/C=C\CCCCCCCC(=O)N[C@@H](CCSC)C(=O)O | –
> 3 | 0.152 | 82.7 | – | – | – | CCCCCCCC/C=C\CCCCCCCC(=O)N[C@@H](CCN)C(=O)O | –
> 10 | 0.0546 | 86.2 | – | – | – | CCCCCCCC/C=C\CCCCCCCC(=O)N[C@@H](Cc1c[nH]c2ccccc12)C(=O)O | –
> 3 | 0.0316 | 86 | – | – | – | CCCCCCCC/C=C\CCCCCCCC(=O)N[C@@H](CCCN)C(=O)O | –
